From PubChem BioAssay
TRPC6 activator = activates the mouse TRPC6 cation channel. HEK293-TRPC6 membrane potential dye fluorescence; active compounds read high. actives 0.13% (n = 310,000). B-score at 10 µM. Q61143;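 active = B-score of the integrated fluorescence ratio above library mean plus 3 SD, and starting fluorescence ratio within library mean plus 5 SD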;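 also: higher score means more depolarization so channel activation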
TRPC4 PAM = allosteric potentiators of mouse TRPC4 channel; HEK293 TRPC4beta/mu-opioid, DAMGO EC20, Fluo-4 Ca2+ flux; active compounds read high; actives 0.42% (n = 310,000); AID 2227; Q9QUQ5; B-score at 10 µM;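 active = B-score of calcium response area above 5 SD of library B-scores, with initial fluorescence ratio within 5 SD of library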;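 also: B-score of integrated fluorescence ratio over time as area under calcium response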
TRPC4 block = inhibitors of mouse TRPC4 channel; Q9QUQ5; HEK293 TRPC4beta/mu-opioid, DAMGO-evoked Fluo4 calcium flux; active compounds read low; B-score at 10 µM; actives 0.39% (n = 300,000); AID 2247;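 active = B-score over 3 SD under the library average, no early fluorescence shift, positive overall ratio signal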
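Signal: kinetic Fluo4 fluorescence imaging of calcium influx. Material: stable TRPC4beta/mu-opioid receptor HEK293 cells. Probe or stimulus: DAMGO in two steps, submaximal then maximal.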
TRPC4 act = opens the mouse TRPC4 cation channel; Q9QUQ5; HEK293 TRPC4beta/mu-opioid, Fluo4 calcium fluorescence; active compounds read high; B-score at 10 µM; actives 0.49% (n = 310,000);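 active = B-score above 5 SD of library B-scores, and initial fluorescence ratio not above library mean plus 5 SD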;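 also: positive B-score marks a calcium rise read as TRPC4 activation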
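system = HEK293 cells stably co-expressing mouse TRPC4beta and mu-opioid receptor | schedule = Fluo4 dye loading 45 min at room temperature, 110 s recording | measure = B-scored integrated calcium fluorescence ratio | signal = Fluo4 calcium-sensitive dye fluorescence, kinetic, 1 Hz baseline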
TRPC6 inhibitor = mouse TRPC6 channel inhibition; HEK293-TRPC6, membrane potential dye, ACh-evoked depolarization; active compounds read low; B-score at 10 µM; Q61143; actives 1.1% (n = 310,000);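 active = B-score under library mean minus 3 SD, initial fluorescence not abnormally high, positive integrated signal ratio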;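 also: B-score derived from integrated fluorescence ratio over the kinetic read; more negative B-score means stronger inhibition of depolarization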
Active calls of the source: *. A selection: hits, their analogues and other compounds. The true share with any hit is near 2.3%.

Screening CCCN(CCC)CCCNC(=O)C1CCN(S(=O)(=O)c2cccc3nsnc23)CC1 returned TRPC6 activator inactive, TRPC4 PAM inactive, TRPC4 block inactive, TRPC4 act 134* and TRPC6 inhibitor inactive.
CCCN(CCC)CCNC(=O)c1cc2c(-c3ccc(Cl)cc3)nn(C)c2s1 was read as TRPC6 activator inactive, TRPC4 PAM inactive, TRPC4 block inactive, TRPC4 act 47* and TRPC6 inhibitor inactive.
For Clc1ccc(CN2C3=NCCCN3c3ccccc32)cc1Cl the results were TRPC6 activator inactive, TRPC4 PAM inactive, TRPC4 block -6*, TRPC4 act inactive and TRPC6 inhibitor inactive.
For COC(=O)c1cc2c(=O)c3ccccc3oc2nc1/C=C/N(C)C the results were TRPC6 activator inactive, TRPC4 PAM inactive, TRPC4 block inactive, TRPC4 act 69* and TRPC6 inhibitor inactive.
Screening Cc1cc(Cl)c(OCCCCNC(C)(C)C)c(Br)c1 returned TRPC6 activator 12*, TRPC4 PAM inactive, TRPC4 block inactive, TRPC4 act inactive and TRPC6 inhibitor inactive.
`CCOC(=O)C1(CCOC)CCN(C(=O)Cc2ccc3ccccc3c2)CC1` gave TRPC6 activator inactive, TRPC4 PAM inactive, TRPC4 block inactive, TRPC4 act inactive and TRPC6 inhibitor inactive.
`CN(C)CCCNc1cc(C(C)(C)C)nc2c(-c3ccccc3)cnn12` gave TRPC6 activator inactive, TRPC4 PAM inactive, TRPC4 block inactive, TRPC4 act inactive and TRPC6 inhibitor inactive.
For CC(C)(C)OC(=O)NCCCC[C@H](NC(=O)c1nc[nH]c1C(=O)NC(c1ccccc1)c1ccccc1)C(=O)OC(C)(C)C the results were TRPC6 activator inactive, TRPC4 PAM inactive, TRPC4 block inactive, TRPC4 act inactive and TRPC6 inhibitor inactive.
CCOc1ccc(-c2nc(CSCC(=O)NCc3ccco3)c(C)o2)cc1 was read as TRPC6 activator 12*, TRPC4 PAM inactive, TRPC4 block inactive, TRPC4 act inactive and TRPC6 inhibitor inactive.
Screening COc1cccc(C(c2nnnn2C(C)(C)C)N2CCN(C3CCCCC3)CC2)c1OC (stereo not drawn) returned TRPC6 activator inactive, TRPC4 PAM inactive, TRPC4 block -6*, TRPC4 act inactive and TRPC6 inhibitor inactive.
`CN(C)C(CNC(=O)CCS(=O)(=O)c1ccccc1)c1ccccc1` (stereo not drawn) gave TRPC6 activator inactive, TRPC4 PAM inactive, TRPC4 block inactive, TRPC4 act 96* and TRPC6 inhibitor inactive.
Screening CC(=O)Nc1ccc(S(=O)(=O)N(C)CC(=O)OCC(=O)N2CC(C)OC(C)C2)cc1 (stereo not drawn) returned TRPC6 activator inactive, TRPC4 PAM inactive, TRPC4 block inactive, TRPC4 act inactive and TRPC6 inhibitor inactive.
Screening CN(C)CCNC(=O)c1sc2cccc(F)c2c1Cl returned TRPC6 activator inactive, TRPC4 PAM 11*, TRPC4 block inactive, TRPC4 act inactive and TRPC6 inhibitor inactive.
Screening Cc1cc(Cl)ccc1NC(=S)N1CCN(C(=O)c2ccco2)CC1 returned TRPC6 activator inactive, TRPC4 PAM inactive, TRPC4 block inactive, TRPC4 act inactive and TRPC6 inhibitor inactive.
`COC(=O)C(NC(=O)CNS(=O)(=O)c1ccc(Br)cc1)c1ccccc1` (stereo not drawn) gave TRPC6 activator inactive, TRPC4 PAM inactive, TRPC4 block inactive, TRPC4 act inactive and TRPC6 inhibitor inactive.
For COCCNCC(O)CON=C1c2ccccc2-c2ccccc21 (stereo not drawn) the results were TRPC6 activator inactive, TRPC4 PAM inactive, TRPC4 block inactive, TRPC4 act 55* and TRPC6 inhibitor inactive.
For O=C(CCC1CCCC1)c1c(O)c2ccccc2oc1=O the results were TRPC6 activator inactive, TRPC4 PAM inactive, TRPC4 block inactive, TRPC4 act 193* and TRPC6 inhibitor inactive.
For CN1C2C=C(N(CCc3c[nH]c4ccccc34)C(=O)c3ccc(Cl)cc3)CC1CC2 (stereo not drawn) the results were TRPC6 activator inactive, TRPC4 PAM inactive, TRPC4 block -6*, TRPC4 act 88* and TRPC6 inhibitor inactive.
For CCCc1nc2ccc(N)cc2c(=O)n1Cc1ccccc1Cl the results were TRPC6 activator inactive, TRPC4 PAM inactive, TRPC4 block inactive, TRPC4 act inactive and TRPC6 inhibitor inactive.
`O=C(c1ccc2c3c(cccc13)CC2)C1CCCN(Cc2ccncc2)C1` (stereo not drawn) gave TRPC6 activator inactive, TRPC4 PAM inactive, TRPC4 block inactive, TRPC4 act 44* and TRPC6 inhibitor inactive.
COc1cc(C2NC(=S)NC(C)=C2C(=O)Nc2cc(C)cc(C)c2)ccc1O (stereo not drawn) was read as TRPC6 activator inactive, TRPC4 PAM 10*, TRPC4 block inactive, TRPC4 act inactive and TRPC6 inhibitor inactive.
CC(=Nc1ccc(C)cc1)c1sc2ccccc2c1O was read as TRPC6 activator inactive, TRPC4 PAM inactive, TRPC4 block -6*, TRPC4 act inactive and TRPC6 inhibitor inactive.
For C/C(=N\NC(=O)c1cc2ccccc2cc1O)c1ccccn1 the results were TRPC6 activator inactive, TRPC4 PAM inactive, TRPC4 block inactive, TRPC4 act 53* and TRPC6 inhibitor inactive.
For CCO[C@@H]1OC(C(=O)N2CCCCCCC2)=C[C@H](C2CCCCC2)[C@H]1CCCO the results were TRPC6 activator inactive, TRPC4 PAM inactive, TRPC4 block inactive, TRPC4 act inactive and TRPC6 inhibitor inactive.
For COc1ccc(CN2CCC(n3nccc3NC(=O)CCc3ccccc3)CC2)c(C)c1C the results were TRPC6 activator inactive, TRPC4 PAM inactive, TRPC4 block inactive, TRPC4 act 82* and TRPC6 inhibitor inactive.
For CCC(=O)c1ccc(OCC(O)CNCCc2ccc(Cl)cc2)cc1 (stereo not drawn) the results were TRPC6 activator inactive, TRPC4 PAM inactive, TRPC4 block inactive, TRPC4 act 59* and TRPC6 inhibitor inactive.
Screening Cc1ccc(N(CCC#N)C(=O)COC(=O)C2CCN(c3ccc(C(F)(F)F)cn3)CC2)cc1 returned TRPC6 activator inactive, TRPC4 PAM inactive, TRPC4 block inactive, TRPC4 act inactive and TRPC6 inhibitor inactive.
COC(=O)c1ccc(CNC(=O)c2coc3ccccc3c2=O)cc1 was read as TRPC6 activator inactive, TRPC4 PAM inactive, TRPC4 block inactive, TRPC4 act inactive and TRPC6 inhibitor inactive.
Screening Cc1cc2c(cc1C)N(Cc1ccc(Cl)cc1)C1=NCCCN12 returned TRPC6 activator inactive, TRPC4 PAM 111*, TRPC4 block inactive, TRPC4 act inactive and TRPC6 inhibitor inactive.
